TNF necrop inh – inhibitors of TNF-alpha triggered necroptosis, primary screen, cell-based, Jurkat FADD-/-, single concentration; Jurkat FADD-/- TNF necroptosis rescue, ATP luminescence, 24 h; 0 = TNF only, 100 = no-TNF cells; AID 463075, 2010; 220,000 compounds, 0.068% hits; activation (protection from cell death), % at 10 µM;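 active = activation, meaning protection from cell death, of at least 50% relative to plate controls; inactive = activation below 50%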;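 note: necroptosis triggered by 40 ng/mL TNF-alpha added together with compound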
Wee1 stabilizer – Wee1 degradation inhibitors, primary screen, cell-based, HeLa, Wee1K328M-luciferase, luminescence. HeLa Luc-Wee1K328M stability; 100% = proteasome inhibitor MG132 effect. reporter increase, % at 5 µM. 220,000 compounds, 1.2% hits. AID 1321, 2008;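 active = activation above the mean of all tested compounds plus 3 SD, set per screening run, cut at about 8.8% in these data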;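 note: cells exposed to compound for 20 h before luminescence read; 0% = DMSO alone and 100% = MG132 at 30 µM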
PfM18AAP inh-1 – PfM18AAP inhibitors, malaria aminopeptidase, primary screen, biochemical, QFRET, recombinant enzyme; inhibition, % at 7.35 µM; M18 aspartyl aminopeptidase (Plasmodium falciparum 3D7); H-Glu-NHMec fluorogenic cleavage; 290,000 compounds, 1.2% hits;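 active = inhibition above the campaign mean inhibition over all tested compounds plus 3 SD, cut at about 28% in these data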;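 note: 0% = plate median of test compound wells and 100% = 2 mM ZnCl2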
RBBP9 inhibitor – human RBBP9 inhibitors, primary screen, biochemical, fluorescence polarization, FP-Rh probe, HTS; Serine hydrolase RBBP9 (Homo sapiens), O75884; recombinant RBBP9; inhibition, % at 7.94 µM; 220,000 compounds, 0.2% hits;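 active = inhibition above the campaign mean of all tested compounds plus 3 SD, cut at about 14% in these data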;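 note: plate controls were DMSO wells with RBBP9 for no effect and wells lacking RBBP9 protein for full effect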
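System: RBBP9 protein / Buffer or medium: Tris/NaCl buffer pH 8.0 with 0.1% Pluronic / Probe or stimulus: Serine-hydrolase probe FP-Rh, 375 nM pre-mixing / Dosing: 7.94 µM single dose, 0.794% DMSO / Times: enzyme-compound preincubation 30 min, then probe labeling 45 min, 25 °C / Technique: fluorescence polarization (mP), excitation 525 nm, emission 598 nm / Replication: singlicate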
p97 inhibitor – inhibitors of human p97 ATPase, primary screen, biochemical. recombinant p97 ATPase, Kinase-Glo ATP luminescence, 3 h. 220,000 compounds, 0.42% hits. inhibition, % at 8 µM. Transitional endoplasmic reticulum ATPase (Homo sapiens), P55072; in the data active = inhibition above about 15%;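 note: 0% = DMSO vehicle and 100% = wells lacking enzyme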
Target sequence (P55072 whole entry, looked up): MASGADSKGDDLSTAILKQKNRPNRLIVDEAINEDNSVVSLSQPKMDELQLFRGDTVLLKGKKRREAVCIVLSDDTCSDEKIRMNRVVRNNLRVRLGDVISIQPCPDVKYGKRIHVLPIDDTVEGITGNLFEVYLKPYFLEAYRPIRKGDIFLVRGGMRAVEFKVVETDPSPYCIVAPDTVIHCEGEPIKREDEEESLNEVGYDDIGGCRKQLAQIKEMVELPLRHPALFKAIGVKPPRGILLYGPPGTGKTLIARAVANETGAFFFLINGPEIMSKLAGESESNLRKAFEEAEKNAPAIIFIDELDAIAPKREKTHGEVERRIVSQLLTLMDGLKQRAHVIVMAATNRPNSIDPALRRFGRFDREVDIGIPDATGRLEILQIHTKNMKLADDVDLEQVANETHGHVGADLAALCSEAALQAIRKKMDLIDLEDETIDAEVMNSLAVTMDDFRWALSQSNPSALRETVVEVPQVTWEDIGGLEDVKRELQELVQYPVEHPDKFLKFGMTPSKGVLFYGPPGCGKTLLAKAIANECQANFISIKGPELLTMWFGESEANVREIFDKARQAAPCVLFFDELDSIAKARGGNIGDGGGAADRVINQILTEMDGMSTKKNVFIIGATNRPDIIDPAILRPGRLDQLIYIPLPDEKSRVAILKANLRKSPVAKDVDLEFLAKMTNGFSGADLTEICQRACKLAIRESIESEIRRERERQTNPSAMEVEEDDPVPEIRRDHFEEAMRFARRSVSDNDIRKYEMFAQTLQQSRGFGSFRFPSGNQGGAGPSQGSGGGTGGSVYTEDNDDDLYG
zVAD death inh – inhibitors of zVAD-triggered necroptosis, primary screen, L929 cells; 220,000 compounds, 0.38% hits; L929 zVAD necroptosis rescue, ATP luminescence, 24 h; with zVAD 60 µM; AID 1377, 2008; viability rescue, % at 10 µM;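 active = activation, scaled between plate controls, above about 75%, limit read from the data; inactive = activation under that limit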;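 note: 0% = zVAD with DMSO and 100% = DMSO alone without zVAD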
PfM18AAP inh-2 – PfM18AAP inhibitors, malaria aminopeptidase, confirmation, biochemical, QFRET, recombinant enzyme, triplicate; shares compounds with PfM18AAP inh-1; H-Glu-NHMec fluorogenic cleavage; inhibition, % at 7.35 µM; 2,400 compounds, 28% hits; AID 2170, 2009;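 active = mean inhibition over replicate wells above the hit cutoff set for the earlier primary screen, cut at about 29% in these data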;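 note: 0% = median of test compound wells and 100% = 2 mM ZnCl2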
CTSL1 confirm – cathepsin L1 inhibitors, retest, confirmation, counter-screen for PFM18AAP inhibitor project, biochemical, QFRET, triplicate. shares compounds with PfM18AAP inh-1. 2,400 tested, under 10 active. purified cathepsin L1, Z-Leu-Arg-MCA fluorescence. inhibition, % at 5.96 µM. AID 2178, 2009;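 active = average inhibition across replicates above the hit cutoff set in the earlier primary screen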;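 note: 0% = median of test compound wells and 100% = Z-Phe-Ala-diazomethylketone 1 µM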
* = called active by the depositor; . = not tested or not shown. Only some compounds are listed: those with a hit (about 2.7% of all), similar ones and a draw of the others.

SMILES	TNF necrop inh	Wee1 stabilizer	PfM18AAP inh-1	RBBP9 inhibitor	p97 inhibitor	zVAD death inh	PfM18AAP inh-2	CTSL1 confirm
Cc1[nH]nc2c1C(c1cccs1)C(C#N)=C(N)O2 (centres undefined)	-1	1	35*	12	11	1	21	-4
COc1ccc(N2CCN(CC(=O)N3c4ccccc4CC3C)CC2)cc1 (centres undefined)	.	.	12	.	.	.	.	.
CCOC(=O)CSc1nc2ccc(N3CCOCC3)cc2c(=O)n1Cc1ccc2c(c1)OCO2	2	-3	37*	-1	7	0	-17	-2
CCCCN(C)CCCNC(=O)c1cc(=O)[nH]c2ccc(S(=O)(=O)N3CCCCC3C)cc12 (centres undefined)	0	4	-17	-5	-2	2	.	.
Cc1cccc(NC(=O)c2c(O)c3cccc4c3n(c2=O)CC4)c1	0	0	-5	3	5	2	.	.
COc1cc(C(=S)N2CCOCC2)cc(OC)c1OC(=O)Cc1ccc(F)cc1	1	-2	36*	-5	2	0	-8	1
COCC(=O)Nc1cccc(-c2ccc3nncn3n2)c1	.	.	-5	.	.	.	.	.
C(=C\c1nc2ccccc2[nH]1)/c1ccccc1	-23	-2	-1	3	-35	1	.	.
Cc1cccnc1NC(=S)NCc1ccco1	-2	0	32*	-2	1	-1	-20	-5
Clc1ccc(/C=N/Nc2ncnc3ccccc23)cc1Cl	-2	4	8	-5	3	1	.	.
CCOC(=O)NC1(NCC(C)C)Oc2ccccc2O1	-11	1	66*	3	0	-1	34*	1
O=C(Nn1cnnc1)c1cccc(S(=O)(=O)N2CCOCC2)c1	1	7	38*	-8	1	3	33*	0
COc1ccc(OC)c(CNC(=O)c2nn(C)c3c2CS(=O)(=O)c2ccccc2-3)c1	.	.	1	.	.	.	.	.
COc1ccccc1-n1cc(-c2ccccc2)[nH]c1=S	.	.	14	.	.	.	.	.
Brc1ccccc1/C=N/Nc1ccccn1	3	-1	3	-3	3	52	.	.
O=C(N/N=C/c1c[nH]c2ccccc12)c1ccc(O)c(O)c1	.	.	70*	.	.	.	50*	2
Cc1nonc1C(=O)N/N=C/c1ccc(O)c(O)c1	-1	-3	66*	0	-1	0	66*	-1
CCSc1cc(C)nc2c(-c3ccc(Cl)cc3)c(C)nn12	1	0	2	0	-2	1	.	.
O=C1NCCCC2c3c(cc(Br)c(O)c3Br)OC12N1CCOCC1 (centres undefined)	-1	8	1	6	0	0	.	.
Cc1ccc(C(=O)NC(=S)NNC(=O)COc2ccccc2C)cc1	-1	1	4	3	13	1	.	.
Nc1nc(Nc2cccc(Cl)c2)n[nH]1	1	0	43*	-2	8	3	7	2
Cc1cc(/C=N/NC(=O)c2cccc([N+](=O)[O-])c2)c(C)n1-c1ccccc1	-2	0	7	-9	-2	.	.	.
COc1cccc(NC2SC(=O)N(c3ccccc3)C2=O)c1 (centres undefined)	1	-2	35*	-1	1	-1	-53	-3
COc1cccc(C2C(C(=O)c3cccs3)=C(O)C(=O)N2c2cc(C)on2)c1 (centres undefined)	-1	-1	35*	0	4	2	-36	2
COC(=O)[C@H](CC(C)C)NC(=O)c1cc2c(cn1)[nH]c1ccccc12	.	.	39*	.	.	.	13	8
SMILES	TNF necrop inh	Wee1 stabilizer	PfM18AAP inh-1	RBBP9 inhibitor	p97 inhibitor	zVAD death inh	PfM18AAP inh-2	CTSL1 confirm
O=[N+]([O-])c1ccc2nc(SCc3ccccc3Cl)sc2c1	-5	2	3	-2	-3	0	.	.
O=C(Nc1ccc(N2CCOCC2)nc1)c1ccc(Cl)cc1	-5	5	7	2	0	1	.	.
NC(=O)c1c(NC(=O)C2c3ccccc3Oc3ccccc32)sc2c1CCCCC2	3	0	9	-14	2	2	.	.
FC(F)Oc1ccc(NC(=S)Nn2cnnc2)cc1	0	-3	80*	-10	-4	-4	66*	-2
Cc1ccc(C(=O)Nn2cnnc2)cc1Cl	.	.	47*	.	.	.	33*	1
Cc1n[nH]c(=S)n(NC(=O)/C=C/C(=O)Nn2c(=S)[nH]nc(C)c2=O)c1=O	0	-2	35*	2	2	0	-11	8
CN1CCc2c(sc(/N=C/c3cc(Cl)ccc3O)c2C#N)C1	-1	5	5	-3	5	1	.	.
COCCN1C=C(C(=O)OC)C(c2ccc3c(c2)OCO3)C(C(=O)OC)=C1	-1	7	38*	-7	0	0	-6	0
O=S(=O)(Nn1cnnc1)c1ccccc1	-1	-2	37*	-3	-4	0	61*	1
CC(C)(C)n1nc2c(c1NC(=O)C1CC(=O)N(c3ccc(Cl)cc3)C1)CS(=O)(=O)C2 (centres undefined)	.	.	1	.	.	.	.	.
COc1ccc(N2CCN(CC(=O)c3ccc(O)cc3O)CC2)cc1	.	.	37*	.	.	.	-6	-2
O=C(NCc1ccco1)c1cc2cc(Br)ccc2o1	.	.	33*	.	.	.	-13	-3
O=C(CSc1ncn[nH]1)Nc1nc(-c2ccccc2)ns1	1	-2	82*	-10	-4	-1	85*	-4
Cc1cc(NS(=O)(=O)c2ccc(Nc3nc(-c4ccc(O)cc4)cs3)cc2)no1	1	-4	43*	-9	6	1	18	-4
Fc1cccc2sc(N3CCCC3)nc12	0	-1	-11	-6	-2	1	.	.
O=C(CSc1nc2ccccc2n1CCc1ccccc1)c1ccc(O)c(O)c1	-5	0	44*	-22	9	0	11	-3
Cc1onc(-c2c(Cl)cccc2Cl)c1NC(=O)NNc1ccccn1	0	2	40*	0	2	0	13	3
